Assay results reported in PubChem BioAssay.
The source made the active and inactive calls.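 The calls were made as follows, unless noted: active = visually confirmed hit in the image check and inhibition above 20%; inconclusive = visually confirmed hit but inhibition not above 20%; inactive = no visual hit in the image check.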

Legend:
[1] = inhibitors of TNFa-induced NFkB p65 translocation, primary screen, imaging, HUVEC, MLSMR starter and 10KST1 sets (AID 438;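 active = inhibition above 20% together with a positive visual image hit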;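 also: compound added about 3h40 before a 20 min TNFalpha stimulation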;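 as to inhibition: signal is the nuclear over cytoplasmic p65 intensity ratio per well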); details: HUVEC TNFa-induced p65 nuclear translocation; cell count: measured here: nuclei count (cytotoxicity indicator), at 2.08 µM; inhibition: at 2 µM, stronger effect = higher value, 0% TNFa-plus-vehicle, 100% no-TNFa wells
[2] = endothelial E-selectin expression blockers – imaging, HUVEC, immunofluorescence, MLSMR starter and 10KST1 sets, primary screen (AID 487); details: HUVEC TNFalpha-induced E-selectin immunofluorescence imaging, at 2 µM; inhibition: stronger effect = higher value; nuclei count: measured here: cell number, toxicity;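 as to inhibition: signal is fraction of cell area covered by stained E-selectin grains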;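 as to nuclei count: 100% = median nuclei count of all wells on the same plate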
[3] = Primary imaging screen for DUSP6 inhibitors that restore phospho-Erk in transfected HeLa cells, chemical complementation (AID 609;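 active = compounds giving at least 50% inhibition in the cell-based MKP-3 phosphatase rescue imaging test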;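 as to inhibition: phospho-Erk level distribution per well compared with pooled transfected vehicle control wells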); details: HeLa MKP-3 transfected, phospho-Erk imaging KS statistic, at 10 µM, cells stimulated with TPA for 15 min
[4] = target: Dual specificity protein phosphatase 6 (Homo sapiens) (UniProt Q16828); experiment: as above; details: HeLa MKP-3 transfected, phospho-Erk imaging KS statistic; at 10 µM; stronger effect = higher value; cells stimulated with TPA for 15 min
Sequence of Dual specificity protein phosphatase 6 (Homo sapiens) (Q16828 whole entry, looked up): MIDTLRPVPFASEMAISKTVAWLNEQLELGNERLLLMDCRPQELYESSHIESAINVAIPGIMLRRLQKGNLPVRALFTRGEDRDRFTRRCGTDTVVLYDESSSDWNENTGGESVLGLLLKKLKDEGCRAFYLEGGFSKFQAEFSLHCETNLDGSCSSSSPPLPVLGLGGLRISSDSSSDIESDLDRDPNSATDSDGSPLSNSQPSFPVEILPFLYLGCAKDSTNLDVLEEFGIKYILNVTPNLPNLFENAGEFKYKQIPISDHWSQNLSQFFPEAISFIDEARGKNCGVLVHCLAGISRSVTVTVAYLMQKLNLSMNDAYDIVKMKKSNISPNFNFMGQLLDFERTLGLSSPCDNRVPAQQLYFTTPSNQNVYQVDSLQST

[5] = target: Voltage-gated potassium channel subunit beta-2 (Rattus norvegicus) (UniProt P62483); experiment: inhibitors of rat Kvbeta2 reductase activity – biochemical, NADPH fluorescence, primary screen (AID 622;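 active = fluorescence slope higher than the sample average by over 3 SD, cut at about -0.22 in these data, passing the limit was not always enough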;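 also: slope of raw intensity against log time taken from 70 to 1610 s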); details: recombinant KvBeta, 4-cyanobenzaldehyde reduction, at 10 µM, stronger effect = higher value
Sequence of Voltage-gated potassium channel subunit beta-2 (Rattus norvegicus) (P62483 whole entry, looked up): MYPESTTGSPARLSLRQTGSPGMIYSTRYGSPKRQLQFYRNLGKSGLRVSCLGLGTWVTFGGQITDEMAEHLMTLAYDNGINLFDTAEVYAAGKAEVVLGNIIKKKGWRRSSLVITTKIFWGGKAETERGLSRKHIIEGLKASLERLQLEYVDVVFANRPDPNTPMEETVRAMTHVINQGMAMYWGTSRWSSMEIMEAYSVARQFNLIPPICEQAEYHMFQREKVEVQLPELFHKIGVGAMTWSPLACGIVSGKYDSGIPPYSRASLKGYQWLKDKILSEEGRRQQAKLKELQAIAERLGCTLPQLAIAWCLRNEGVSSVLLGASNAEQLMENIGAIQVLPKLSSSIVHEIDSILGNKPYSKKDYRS

[6] = target: Voltage-gated potassium channel subunit beta-2 (Rattus norvegicus) (UniProt P62483); experiment: enhancers of rat Kvbeta2 NADPH turnover – biochemical, NADPH fluorescence, primary screen (AID 623;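 active = NADPH fluorescence slope more negative than the mean of all samples by about 3 SD, 99.7% confidence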;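 also: fluorescence intensity change per second fitted from 20 to 320 s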); details: Recombinant KvBeta, NADPH fluorescence decrease slope, 10 min; at 10 µM; stronger effect = lower value
[7] = target: Alpha-2C adrenergic receptor (Homo sapiens) (UniProt P18825); experiment: compounds altering alpha2C-coupled GIRK flux – cell-based, HEK293 alpha2C/GIRK1/2, thallium flux, primary screen (AID 624;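 active = fluorescence slope after compound addition differing from the mean of all screened samples at 99.7% confidence, in either direction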;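 also: slope of fluorescence ratio to pre-addition baseline per second over 15 to 24 s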); details: thallium flux BTC fluorescence, at 10 µM, actives lie on both sides
Sequence of Alpha-2C adrenergic receptor (Homo sapiens) (P18825 whole entry, looked up): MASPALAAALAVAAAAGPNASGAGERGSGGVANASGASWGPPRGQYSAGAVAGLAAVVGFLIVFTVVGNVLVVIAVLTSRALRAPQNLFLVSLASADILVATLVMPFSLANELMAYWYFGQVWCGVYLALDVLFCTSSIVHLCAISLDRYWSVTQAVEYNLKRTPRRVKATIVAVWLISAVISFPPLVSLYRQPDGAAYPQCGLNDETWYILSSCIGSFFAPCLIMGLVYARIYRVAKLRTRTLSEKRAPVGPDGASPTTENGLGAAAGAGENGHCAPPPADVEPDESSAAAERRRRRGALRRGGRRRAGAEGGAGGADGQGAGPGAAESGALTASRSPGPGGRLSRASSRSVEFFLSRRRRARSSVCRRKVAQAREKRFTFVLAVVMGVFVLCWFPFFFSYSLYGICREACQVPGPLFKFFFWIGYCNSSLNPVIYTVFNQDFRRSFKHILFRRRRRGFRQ

[8] = inhibitors of larval lipid processing in zebrafish, primary screen, whole organism, PED6 fluorescence, gall bladder and intestine (AID 686;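 active = a full or partial loss of lipid-probe fluorescence in the fish gall bladder, intestine or both, judged by eye; inactive = no fluorescence loss, or compound toxic to the fish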;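 also: larvae 5 to 7 days old with five fish per well; signal comes from phospholipase A2 cleavage of quenched PED6 carried via bile; overnight exposure to compound and PED6 before scoring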); details: Zebrafish larvae PED6 lipid processing, fluorescence scoring; screened at 20 µM (by protocol)
Procedure, shortened: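 system = live zebrafish larvae aged 5-7 days, whole organism | probe or stimulus = ingested quenched lipid PED6 at 100 nM | doses = 20 µM single dose | timing = overnight exposure | detection = fluorescence microscopy with visual scoring of gall bladder and intestine | read-out = visual per-well fluorescence inhibition score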

[9] = loss of swimming-algae plug formation – whole organism, Chlamydomonas reinhardtii, WT vs cilia-less mutant, absorbance, 96-well, primary screen (AID 463189;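 active = inhibition at or above 50% relative to wild type and mutant plate controls; inactive = inhibition below 50%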;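 also: 0% = wild type cc124 cells in DMSO and 100% = ciliumless bld1 mutant cells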); details: Chlamydomonas reinhardtii gravitaxis, OD600 absorbance, 2 days; at 10 µM; stronger effect = higher value
[10] = measured here: cell density z-score
[11] = measured here: nuclear c-Myc green intensity z-score
[12] = measured here: nuclear pErk red intensity z-score, stronger effect = higher value

In the case of `CNC(=O)C1CC(=O)N(Cc2ccccc2)C(=Nc2ccc(OC)cc2)S1` (centres undefined), the cell count [1] is reported as 491, the inhibition [1] is reported as -5.2% (inactive) and the inhibition [2] is reported as -228% (inactive). The nuclei count [2] was 127%, the z-score [3, 10] was -1.18 and the z-score [3, 11] was -0.897. For the same molecule, the z-score [3, 12] was 1.34, the inhibition [4] was -14% (inactive) and the fluorescence slope [5] was -0.496 (inactive). For the same molecule, the NADPH fluorescence slope [6] was -4.1e-05 (inactive), the slope [7] was 0.00456 (inactive) and the outcome [8] was “inactive”. The inhibition [9] was 1.87% (inactive).
In the case of `N/C(CCCN1CCCCC1)=N/O`, the cell count [1] is reported as 498, the inhibition [1] is reported as -6% (inactive) and the inhibition [2] is reported as 28.3% (inactive). It also gave a nuclei count [2] of 108%, a z-score [3, 10] of 1.83 and a z-score [3, 11] of -0.291. The z-score [3, 12] was 0.182, the inhibition [4] was 17.3% (inactive) and the fluorescence slope [5] was -0.509 (inactive). The NADPH fluorescence slope [6] was -8e-06 (inactive), the slope [7] was 0.00607 (inactive) and the outcome [8] was “inactive”. For the same molecule, the inhibition [9] was 12.2% (inactive).
For `Cc1occc1C(=O)OCC(=O)Nc1ccc(F)cc1`, the cell count [1] was 527, the inhibition [1] was -1.1% (inactive) and the inhibition [2] was -31.2% (inactive). For the same molecule, the nuclei count [2] was 113%, the z-score [3, 10] was -1.12 and the z-score [3, 11] was -1.15. The z-score [3, 12] was 1.8, the inhibition [4] was 29.3% (inactive) and the fluorescence slope [5] was -0.56 (inactive). The NADPH fluorescence slope [6] was -4.4e-05 (inactive), the slope [7] was 0.00567 (inactive) and the outcome [8] was “inactive”. The inhibition [9] was 1.09% (inactive).
With `CCOC(=O)CSC1=C(C#N)C(c2ccc(OC)cc2)C2=C(CC(C)(C)CC2=O)N1` (centres undefined) the cell count [1] was 362, the inhibition [1] was -10.7% (inactive) and the inhibition [2] was -126% (inactive). For the same molecule, the nuclei count [2] was 174%, the z-score [3, 10] was 0.65 and the z-score [3, 11] was -1.25. The z-score [3, 12] was -0.233, the inhibition [4] was -8.59% (inactive) and the fluorescence slope [5] was -0.411 (inactive). The NADPH fluorescence slope [6] was -0.000354 (inactive), the slope [7] was 0.00489 (inactive) and the outcome [8] was “inactive”. The inhibition [9] was 25.7% (inactive).
In the case of `O=C(c1cccs1)N1CCC(N2CCN(c3ccccc3)CC2)CC1`, the cell count [1] is reported as 390, the inhibition [1] is reported as -7.3% (inactive) and the inhibition [2] is reported as -50.1% (inactive). It also gave a nuclei count [2] of 119%, a z-score [3, 10] of 0.783 and a z-score [3, 11] of 0.365. The z-score [3, 12] was -0.94, the inhibition [4] was 11.3% (inactive) and the fluorescence slope [5] was -0.378 (inactive). The NADPH fluorescence slope [6] was -1.9e-05 (inactive), the slope [7] was 0.00799 (inactive) and the outcome [8] was “inactive”. The inhibition [9] was 43.7% (inactive).
With `COC(=O)CSC1=C(C#N)C(=O)NC2(CCCCC2)S1` the cell count [1] was 573, the inhibition [1] was -10.7% (inactive) and the inhibition [2] was -35.3% (inactive). For the same molecule, the nuclei count [2] was 154%, the z-score [3, 10] was -0.563 and the z-score [3, 11] was 0.765. The z-score [3, 12] was 0.767, the inhibition [4] was -11.5% (inactive) and the fluorescence slope [5] was -0.493 (inactive). For the same molecule, the NADPH fluorescence slope [6] was -4.7e-05 (inactive), the slope [7] was 0.00592 (inactive) and the outcome [8] was “inactive”. The inhibition [9] was -6.72% (inactive).
In the case of `Cc1nc(NS(=O)(=O)c2ccccc2)sc1NC(=O)OCCN(C)C`, the cell count [1] is reported as 362, the inhibition [1] is reported as -18.9% (inactive) and the inhibition [2] is reported as -107% (inactive). It also gave a nuclei count [2] of 130%, a z-score [3, 10] of 1.66 and a z-score [3, 11] of -0.339. For the same molecule, the z-score [3, 12] was -0.337, the inhibition [4] was 24.3% (inactive) and the fluorescence slope [5] was -0.331 (inactive). The NADPH fluorescence slope [6] was 2.1e-06 (inactive), the slope [7] was 0.00439 (inactive) and the outcome [8] was “inactive”. For the same molecule, the inhibition [9] was 34.8% (inactive).
For `Nc1nnc(CC2=CCCCC2)s1`, the cell count [1] was 579, the inhibition [1] was -13.4% (inactive) and the inhibition [2] was 28.3% (inactive). The nuclei count [2] was 152%, the z-score [3, 10] was -0.93 and the z-score [3, 11] was 0.818. The z-score [3, 12] was -0.135, the inhibition [4] was -9.66% (inactive) and the fluorescence slope [5] was -0.396 (inactive). The NADPH fluorescence slope [6] was -3.4e-05 (inactive), the slope [7] was 0.00749 (inactive) and the outcome [8] was “inactive”. The inhibition [9] was 8.68% (inactive).
In the case of `Cn1c(OCc2cccnc2)nc2c1c(=O)n(Cc1ccc(Cl)cc1)c(=O)n2C`, the cell count [1] is reported as 653, the inhibition [1] is reported as -7.1% (inactive) and the inhibition [2] is reported as 6.1% (inactive). It also gave a nuclei count [2] of 156%, a z-score [3, 10] of -0.404 and a z-score [3, 11] of 0.0478. For the same molecule, the z-score [3, 12] was 1.27, the inhibition [4] was 2.46% (inactive) and the fluorescence slope [5] was -0.505 (inactive). The NADPH fluorescence slope [6] was -9.6e-05 (inactive), the slope [7] was 0.00416 (inactive) and the outcome [8] was “inactive”. The inhibition [9] was 66.4% (active).
For `CCCCNc1nc2c(c(=O)n(C)c(=O)n2C)n1Cc1cccc(OC)c1`, the cell count [1] was 452, the inhibition [1] was -7.7% (inactive) and the inhibition [2] was -133% (inactive). For the same molecule, the nuclei count [2] was 175%, the z-score [3, 10] was 0.299 and the z-score [3, 11] was -0.341. For the same molecule, the z-score [3, 12] was -1.15, the inhibition [4] was -5.62% (inactive) and the fluorescence slope [5] was -0.378 (inactive). The NADPH fluorescence slope [6] was -1.6e-05 (inactive), the slope [7] was 0.00373 (inactive) and the outcome [8] was “active; weak signal in gallbladder and intestine”. For the same molecule, the inhibition [9] was 1.32% (inactive).
In the case of `O=C1CC(NCc2ccc3c(c2)OCO3)C(=O)N1Cc1ccc2c(c1)OCO2` (centres undefined), the cell count [1] is reported as 521, the inhibition [1] is reported as 5.6% (inactive) and the inhibition [2] is reported as -127% (inactive). The nuclei count [2] was 139%, the z-score [3, 10] was 0.834 and the z-score [3, 11] was 0.684. For the same molecule, the z-score [3, 12] was -0.627, the inhibition [4] was 15.8% (inactive) and the fluorescence slope [5] was -0.505 (inactive). For the same molecule, the NADPH fluorescence slope [6] was -3.7e-05 (inactive), the slope [7] was 0.00655 (inactive) and the outcome [8] was “inactive”. For the same molecule, the inhibition [9] was 17.7% (inactive).
With `CCOC(=O)CC1=C(C(=O)OCC)C(c2ccc(OC)c(OC)c2)C(C#N)=C(N)O1` (centres undefined) the cell count [1] was 471, the inhibition [1] was -4.3% (inactive) and the inhibition [2] was -157% (inactive). It also gave a nuclei count [2] of 163%, a z-score [3, 10] of -0.376 and a z-score [3, 11] of -0.993. For the same molecule, the z-score [3, 12] was -1.45, the inhibition [4] was 4.25% (inactive) and the fluorescence slope [5] was -0.359 (inactive). For the same molecule, the NADPH fluorescence slope [6] was 6.8e-06 (inactive), the slope [7] was 0.00447 (inactive) and the outcome [8] was “inactive”. For the same molecule, the inhibition [9] was 24.9% (inactive).
In the case of `CCOC(=O)C1=C(CSc2nc3c(cc2C#N)CN(C)CC3)OC(N)=C(C#N)C1c1ccccc1` (centres undefined), the cell count [1] is reported as 616, the inhibition [1] is reported as -8.1% (inactive) and the inhibition [2] is reported as 28.8% (inactive). It also gave a nuclei count [2] of 169%, a z-score [3, 10] of 1.95 and a z-score [3, 11] of -0.602. For the same molecule, the z-score [3, 12] was 0.371, the inhibition [4] was -5.62% (inactive) and the fluorescence slope [5] was -0.384 (inactive). For the same molecule, the NADPH fluorescence slope [6] was -4.7e-05 (inactive), the slope [7] was 0.00325 (inactive) and the outcome [8] was “inactive”. For the same molecule, the inhibition [9] was -1.09% (inactive).
